Common to all, as to type: functional, cell-based
The test system of one assay is UACC-62. The experiment in a line: Antitumor activity against human UACC62 cells by SRB colorimetric assay. The method, boiled down:
(§1)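 NCI sulforhodamine B colorimetric growth assay in 96-well plates. Each compound tested at four concentrations in 10-fold dilutions. Doxorubicin as positive control. IC50 taken from concentration–response curves as the concentration giving 50% reduction in cell growth versus untreated control cells.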
A general note: Sulforhodamine B stains cellular protein and so reports cell mass.

In another assay the test system is MCF7. The experiment in a line: Antitumor activity against human MCF7 cells by SRB colorimetric assay. The gist of the method:
as §1

The test system of another assay is NCI-H460. The experiment in a line: Antitumor activity against human NCI-H460 cells by SRB colorimetric assay. The method, boiled down:
as §1

A further assay relates to K562. The experiment in a line: Antitumor activity against human K562 cells by SRB colorimetric assay. The method, boiled down: as §1
A further assay concerns OVCAR. The experiment in a line: Antitumor activity against human OVCAR cells by SRB colorimetric assay. The gist of the method:
as §1

The nature of assay [1]: Antitumor activity against human PCO3 cells by SRB colorimetric assay. The method, boiled down: as §1
The next assay has as its system HT-29. The experiment in a line: Antitumor activity against human HT-29 cells by SRB colorimetric assay. The gist of the method:
as §1

The test system of a further assay is 786-0. The experiment in a line: Antitumor activity against human 786-0 cells by SRB colorimetric assay. The method, boiled down: as §1

With `COc1ccc(-c2nc(C(=O)N/N=C/c3ccc(N(C)C)cc3)cc3c2[nH]c2ccccc23)cc1`, the concentration for half-maximal inhibition (IC50) (with UACC-62; in the assay on MCF7; in the assay with NCI-H460; in the assay with K562; with OVCAR; in assay [1]) was over 100 µM each time. Further, the IC50 in the assay with HT-29 and in the assay on 786-0 was over 100 µM in each case.
Take `COc1ccc(-c2nc(C(=O)N/N=C/c3ccccc3)cc3c2[nH]c2ccccc23)cc1`: the IC50 (usually the concentration needed to halve the response being measured) with UACC-62 turned out to be 3.45 µM; with MCF7 it was 36 µM; with NCI-H460 it was 3.45 µM; with K562, 3.22 µM; with OVCAR, 32.3 µM; in assay [1], 26.5 µM. The results for the IC50 with HT-29 and with 786-0 were 36 µM and 93.4 µM, respectively.
`CN(C)c1ccc(/C=N/NC(=O)c2cc3c4ccccc4n(C)c3c(-c3cccc([N+](=O)[O-])c3)n2)cc1`: the IC50 (with UACC-62; in the assay on MCF7; in the assay with NCI-H460; in the assay with K562; in the assay on OVCAR; in assay [1]) was over 100 µM in each case. Further, the half-maximal inhibitory concentration (IC50) with HT-29 is over 100 µM; in the assay with 786-0, 1.24 µM.
As to `CN(C)c1ccc(/C=N/NC(=O)c2cc3c([nH]c4ccccc43)c(-c3ccccc3)n2)cc1`, the IC50 with UACC-62 is 87.1 µM; in the assay on MCF7 it was 75.9 µM; in the assay on NCI-H460 it was over 100 µM; in the assay on K562 it was over 100 µM; with OVCAR, 75.9 µM; in assay [1] it was 87.1 µM. The IC50 in the assay with HT-29 and in the assay on 786-0 was over 100 µM each time.
As for `COc1ccc(/C=N/NC(=O)c2cc3c([nH]c4ccccc43)c(-c3ccc(OC)cc3)n2)cc1`, the 50% inhibitory concentration (IC50) in the assay with UACC-62 is 91.4 µM; in the assay with MCF7, 71.4 µM; in the assay with NCI-H460, 35.1 µM; in the assay with K562 it was over 100 µM; with OVCAR it was over 100 µM; in assay [1] it was over 100 µM. Moreover, the concentration for half-maximal inhibition (IC50) with HT-29 and in the assay with 786-0 was over 100 µM each time.
`CC(C)=NNC(=O)c1cc2c([nH]c3ccccc32)c(-c2ccc(N(C)C)cc2)n1`: the IC50 is 10.1 µM with UACC-62; 16.8 µM in the assay on MCF7; 25.4 µM with NCI-H460; 23.4 µM in the assay on K562; 40.5 µM in the assay with OVCAR; 19 µM in assay [1]. The IC50 with HT-29 is 35.6 µM; in the assay on 786-0, 26.5 µM.
Regarding `O=C(NN=C1CCCCC1)c1cc2c([nH]c3ccccc32)c(-c2cccc([N+](=O)[O-])c2)n1`, the IC50 in the assay on UACC-62 was over 100 µM; in the assay on MCF7, over 100 µM; in the assay on NCI-H460 it was over 100 µM; with K562, 87.1 µM; in the assay on OVCAR it was over 100 µM; in assay [1] it was over 100 µM. Further, the IC50 in the assay on HT-29 and in the assay on 786-0 was over 100 µM throughout.
With `CC(C)=NNC(=O)c1cc2c([nH]c3ccccc32)c(-c2ccc(O)cc2)n1`, the IC50 was 35.4 µM in the assay on UACC-62; 24.3 µM with MCF7; 38.1 µM in the assay with NCI-H460; 18.1 µM with K562; over 100 µM in the assay on OVCAR; 19.7 µM in assay [1]. The results for the IC50 with HT-29 and with 786-0 were over 100 µM and 24.3 µM, respectively.
As for `COc1ccc(-c2nc(C(=O)NN=C3CCCC3)cc3c2[nH]c2ccccc23)cc1`, the IC50 was 76.4 µM with UACC-62; over 100 µM in the assay on MCF7; over 100 µM in the assay with NCI-H460; over 100 µM with K562; over 100 µM with OVCAR; over 100 µM in assay [1]. Besides, the IC50 in the assay on HT-29 and in the assay on 786-0 was over 100 µM each time.
In the case of `Cn1c2ccccc2c2cc(C(=O)N/N=C/c3ccccc3Cl)nc(-c3ccccc3)c21`, the IC50 (in the assay with UACC-62; in the assay on MCF7; in the assay on NCI-H460; in the assay on K562; in the assay with OVCAR; in assay [1]) was over 100 µM each time. Moreover, the IC50 in the assay with HT-29 and in the assay on 786-0 was over 100 µM each time.

Source of the values: ChEMBL document CHEMBL1914299, “Synthesis and antitumor activity of β-carboline 3-(substituted-carbohydrazide) derivatives” (Bioorg Med Chem, 2011).
